ChEMBL document CHEMBL3608246, “Novel benzidine and diaminofluorene prolinamide derivatives as potent hepatitis C virus NS5A inhibitors” (Eur J Med Chem, 2015)
Activity calls are given as the source filed them. No cut-off for these calls is given here.

How the values were obtained:
Salmonella typhimurium [1] = assay: Genotoxicity in Salmonella typhimurium TA98 assessed as induction of revertant colonies at 200 ug/plate in absence of S9 mix by Ames test relative untreated control; format: toxicity, organism-based; conditions: salmonella enterica subsp. enterica serovar typhimurium
In short: (§1)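 Ames test, Maron's method, histidine-requiring S. typhimurium TA98 and TA100, with and without S-9 mix; 200 µg/plate, vehicle and positive controls. Revertant colonies counted in triplicate (mean ± SD, n = 3); factor = treated/vehicle-control colonies; positive if ≥2-fold over vehicle.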

Salmonella typhimurium [2] = assay: Genotoxicity in Salmonella typhimurium TA100 assessed as induction of revertant colonies at 200 ug/plate in absence of S9 mix by Ames test relative untreated control; format: toxicity, organism-based; conditions: salmonella enterica subsp. enterica serovar typhimurium; in short: as §1
Salmonella typhimurium [3] = assay: Genotoxicity in Salmonella typhimurium TA98 assessed as induction of revertant colonies at 200 ug/plate in presence of S9 mix by Ames test relative untreated control; format: toxicity, organism-based; conditions: salmonella enterica subsp. enterica serovar typhimurium; in short: as §1
Salmonella typhimurium [4] = assay: Genotoxicity in Salmonella typhimurium TA100 assessed as induction of revertant colonies at 200 ug/plate in presence of S9 mix by Ames test relative untreated control; format: toxicity, organism-based; conditions: salmonella enterica subsp. enterica serovar typhimurium; in short: as §1
Hepatitis C virus [5] = assay: Antiviral activity against HCV genotype 2a JFH5a infected in human Huh7.5.1 cells transfected with JFH5a-Rluc-ad34 assessed as reduction in virus proliferation by luciferase reporter gene assay; format: functional, cell-based, Hepacivirus hominis, Huh-7; conditions: Hepatitis C virus, genotype 2a JFH5a, Huh-7
Hepatitis C virus [6] = assay: Antiviral activity against HCV genotype 1b NK/R2AN infected in human Huh7.5.1 cells assessed as reduction in virus replication by luciferase reporter gene assay; format: functional, organism-based, Hepacivirus hominis, subtype 1b NK/R2AN, Huh-7; conditions: Hepatitis C virus, subtype 1b NK/R2AN, Huh-7
[7] = Cytotoxicity against human Huh7.5.1 cells; format: cell-based, Huh-7
hERG (KCNH2) = hERG (KCNH2) (Homo sapiens, UniProt Q12809); assay: Inhibition of human ERG at 10 uM by fluorescence polarization assay based ligand binding assay
[8] = Stability in human liver microsomes assessed as compound remaining at 1 uM after 0.5 hrs by LC-MS/MS method; format: ADME; conditions: read-out: Stability
In short: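 Pooled human liver microsomal fraction with β-NADPH, compound at 1 µM, incubated over 30 min; remaining compound in supernatant quantified by LC-MS/MS.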

Cytochrome P450 1A2 = molecular target: T1, Cytochrome P450 1A2 (Homo sapiens, UniProt P05177); assay: Inhibition of human CYP1A2 by luminometry; format: ADME
T1 sequence (P05177 whole entry): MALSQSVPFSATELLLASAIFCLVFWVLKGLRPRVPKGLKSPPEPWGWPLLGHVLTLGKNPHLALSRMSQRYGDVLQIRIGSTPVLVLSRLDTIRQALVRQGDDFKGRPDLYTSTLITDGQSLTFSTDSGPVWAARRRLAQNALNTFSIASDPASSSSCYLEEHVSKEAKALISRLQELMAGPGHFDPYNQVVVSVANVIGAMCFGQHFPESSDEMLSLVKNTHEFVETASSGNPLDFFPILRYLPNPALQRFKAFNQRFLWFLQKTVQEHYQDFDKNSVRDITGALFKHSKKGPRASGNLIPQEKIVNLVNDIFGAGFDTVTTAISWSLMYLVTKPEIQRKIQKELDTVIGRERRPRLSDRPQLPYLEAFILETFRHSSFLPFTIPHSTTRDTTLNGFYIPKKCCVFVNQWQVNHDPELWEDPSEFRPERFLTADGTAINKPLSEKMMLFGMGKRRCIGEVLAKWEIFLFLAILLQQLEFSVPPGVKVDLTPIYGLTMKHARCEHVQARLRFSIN
In short: (§2)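 Human CYP1A2, 2C9, 2C19, 2D6 and 3A4 inhibition by P450-Glo luminescent assay per kit protocol; compounds at 100, 50, 10, 5, 1, 0.1 and 0.01 µM; luminometer read-out.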

Cytochrome P450 2C9 = Cytochrome P450 2C9 (Homo sapiens, UniProt P11712); assay: Inhibition of human CYP2C9 by luminometry; format: ADME; in short: as §2
Cytochrome P450 2D6 = Cytochrome P450 2D6 (Homo sapiens, UniProt P10635); assay: Inhibition of human CYP2D6 by luminometry; format: ADME; in short: as §2
Cytochrome P450 2C19 = Cytochrome P450 2C19 (Homo sapiens, UniProt P33261); assay: Inhibition of human CYP2C19 by luminometry; format: ADME; in short: as §2
Cytochrome P450 3A4 = Cytochrome P450 3A4 (Homo sapiens, UniProt P08684); assay: Inhibition of human CYP3A4 by luminometry; format: ADME; in short: as §2
[9] = Half life in Sprague-Dawley rat at 10 mg/kg, po by LC/MS/MS method; format: ADME, organism-based; conditions: in vivo
In short: (§3)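 Sprague-Dawley rats, 2 male and 1 female per compound per route, parallel design. Vehicle 5% DMSO, 10% solutol, 85% HPBCD; IV 5 mg/kg bolus via tail vein, oral 10 mg/kg. Blood into K2-EDTA tubes at several time points, centrifuged, plasma analysed by LC/MS/MS; non-compartmental analysis.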

[10] = Oral bioavailability in Sprague-Dawley rat at 10 mg/kg by LC/MS/MS method; format: ADME, organism-based; conditions: in vivo; in short: as §3
[11] = Half life in Sprague-Dawley rat at 5 mg/kg, iv by LC/MS/MS method; format: ADME, organism-based; conditions: in vivo; in short: as §3
Hepatitis C virus [12] = assay: Antiviral activity against HCV genotype 1b NK/R2AN infected in human Huh7.5.1 cells expressing NS5A L31V mutant assessed as reduction in virus replication at 100 pM to 1 uM by luciferase reporter gene assay; format: functional, organism-based; conditions: Hepacivirus hominis, subtype 1b NK/R2AN, Huh-7
In short: (§4)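 Daclatasvir-resistant NS5A mutant RNAs were transcribed in vitro and electroporated into Huh7.5.1 cells grown in 12-well plates. At 4 h post-transfection, medium was replaced with DMEM containing serially diluted compounds. Cells were harvested 3 days later and Renilla luciferase activity was measured and normalized to mock-treated cells.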

Hepatitis C virus [13] = assay: Antiviral activity against HCV genotype 1b NK/R2AN infected in human Huh7.5.1 cells expressing NS5A Y93H mutant assessed as reduction in virus replication at 100 pM to 1 uM by luciferase reporter gene assay; format: functional, organism-based; conditions: Hepacivirus hominis, subtype 1b NK/R2AN, Huh-7; in short: as §4
Vero = assay: Cytotoxicity against African green monkey Vero cells by WST dye based CCK8 assay; format: cell-based; conditions: Chlorocebus sabaeus
In short: (§5)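 CCK-8 survival assay: WST-8 tetrazolium reduced by cellular dehydrogenases to orange formazan, giving living-cell count; compounds tested up to 100 µM maximum.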

HFL1 = assay: Cytotoxicity against human HFL1 cells by WST dye based CCK8 assay; format: cell-based; in short: as §5
L929 = assay: Cytotoxicity against mouse L929 cells by WST dye based CCK8 assay; format: cell-based; in short: as §5
[14] = Cytotoxicity against mouse NIH/3T3 cells by WST dye based CCK8 assay; format: cell-based; conditions: NIH3T3; in short: as §5
[15] = Cytotoxicity against CHOK1 cells by WST dye based CCK8 assay; format: cell-based; conditions: Cricetulus griseus, CHO-K1; in short: as §5

Sequence of Cytochrome P450 2C19 (P33261 whole entry): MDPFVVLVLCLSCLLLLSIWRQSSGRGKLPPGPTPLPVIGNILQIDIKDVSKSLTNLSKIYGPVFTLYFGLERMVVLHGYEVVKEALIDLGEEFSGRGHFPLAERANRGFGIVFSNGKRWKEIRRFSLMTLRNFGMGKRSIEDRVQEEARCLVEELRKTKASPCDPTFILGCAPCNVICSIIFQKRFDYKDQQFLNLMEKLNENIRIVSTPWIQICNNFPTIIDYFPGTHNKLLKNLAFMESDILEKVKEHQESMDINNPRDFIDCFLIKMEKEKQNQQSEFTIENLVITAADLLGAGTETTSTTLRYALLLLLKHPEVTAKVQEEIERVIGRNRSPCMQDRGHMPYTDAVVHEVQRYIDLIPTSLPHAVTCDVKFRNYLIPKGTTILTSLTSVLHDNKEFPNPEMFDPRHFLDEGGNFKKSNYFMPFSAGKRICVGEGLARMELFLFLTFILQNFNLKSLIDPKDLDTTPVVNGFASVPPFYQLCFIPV
Sequence of Cytochrome P450 2C9 (P11712 whole entry): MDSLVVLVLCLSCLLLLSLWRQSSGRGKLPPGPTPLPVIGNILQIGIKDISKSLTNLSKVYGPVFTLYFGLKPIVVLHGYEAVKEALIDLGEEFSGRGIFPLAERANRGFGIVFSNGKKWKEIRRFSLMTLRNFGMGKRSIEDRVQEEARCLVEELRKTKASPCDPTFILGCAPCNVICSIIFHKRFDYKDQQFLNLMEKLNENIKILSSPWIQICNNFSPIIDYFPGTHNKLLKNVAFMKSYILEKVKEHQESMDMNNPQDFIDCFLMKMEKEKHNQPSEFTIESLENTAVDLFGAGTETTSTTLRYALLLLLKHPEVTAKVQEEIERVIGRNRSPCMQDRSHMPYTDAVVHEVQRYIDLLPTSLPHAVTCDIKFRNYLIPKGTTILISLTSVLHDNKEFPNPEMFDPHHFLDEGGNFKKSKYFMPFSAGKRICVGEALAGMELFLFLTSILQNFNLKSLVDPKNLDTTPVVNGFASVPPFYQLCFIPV
Sequence of Cytochrome P450 3A4 (P08684 whole entry): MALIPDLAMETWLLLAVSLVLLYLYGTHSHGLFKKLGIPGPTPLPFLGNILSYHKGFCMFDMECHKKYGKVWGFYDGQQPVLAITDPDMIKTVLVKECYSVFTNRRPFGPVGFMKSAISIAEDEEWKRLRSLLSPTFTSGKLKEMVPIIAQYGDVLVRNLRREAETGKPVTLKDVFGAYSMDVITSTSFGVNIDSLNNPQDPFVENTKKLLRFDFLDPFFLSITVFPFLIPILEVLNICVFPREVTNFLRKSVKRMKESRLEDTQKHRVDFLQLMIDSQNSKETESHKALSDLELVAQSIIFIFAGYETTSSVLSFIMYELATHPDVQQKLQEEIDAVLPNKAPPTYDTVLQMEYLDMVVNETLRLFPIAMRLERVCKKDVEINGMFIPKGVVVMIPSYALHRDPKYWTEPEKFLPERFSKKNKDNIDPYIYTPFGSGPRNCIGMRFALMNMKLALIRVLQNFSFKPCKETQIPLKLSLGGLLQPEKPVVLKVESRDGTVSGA
Sequence of Cytochrome P450 2D6 (P10635 whole entry): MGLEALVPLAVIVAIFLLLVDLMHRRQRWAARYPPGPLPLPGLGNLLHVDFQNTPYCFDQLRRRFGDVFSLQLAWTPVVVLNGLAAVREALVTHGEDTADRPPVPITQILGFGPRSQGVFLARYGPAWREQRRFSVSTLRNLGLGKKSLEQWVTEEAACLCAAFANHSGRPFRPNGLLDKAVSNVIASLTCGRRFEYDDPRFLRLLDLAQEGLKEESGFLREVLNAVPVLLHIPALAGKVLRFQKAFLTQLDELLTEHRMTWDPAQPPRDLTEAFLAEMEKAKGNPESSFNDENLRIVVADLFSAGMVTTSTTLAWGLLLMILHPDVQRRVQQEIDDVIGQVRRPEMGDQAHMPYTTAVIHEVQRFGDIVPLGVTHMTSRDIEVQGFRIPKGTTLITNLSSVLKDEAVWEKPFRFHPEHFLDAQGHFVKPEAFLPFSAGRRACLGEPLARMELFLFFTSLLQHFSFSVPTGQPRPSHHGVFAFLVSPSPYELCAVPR
Sequence of hERG (KCNH2) (Q12809 whole entry): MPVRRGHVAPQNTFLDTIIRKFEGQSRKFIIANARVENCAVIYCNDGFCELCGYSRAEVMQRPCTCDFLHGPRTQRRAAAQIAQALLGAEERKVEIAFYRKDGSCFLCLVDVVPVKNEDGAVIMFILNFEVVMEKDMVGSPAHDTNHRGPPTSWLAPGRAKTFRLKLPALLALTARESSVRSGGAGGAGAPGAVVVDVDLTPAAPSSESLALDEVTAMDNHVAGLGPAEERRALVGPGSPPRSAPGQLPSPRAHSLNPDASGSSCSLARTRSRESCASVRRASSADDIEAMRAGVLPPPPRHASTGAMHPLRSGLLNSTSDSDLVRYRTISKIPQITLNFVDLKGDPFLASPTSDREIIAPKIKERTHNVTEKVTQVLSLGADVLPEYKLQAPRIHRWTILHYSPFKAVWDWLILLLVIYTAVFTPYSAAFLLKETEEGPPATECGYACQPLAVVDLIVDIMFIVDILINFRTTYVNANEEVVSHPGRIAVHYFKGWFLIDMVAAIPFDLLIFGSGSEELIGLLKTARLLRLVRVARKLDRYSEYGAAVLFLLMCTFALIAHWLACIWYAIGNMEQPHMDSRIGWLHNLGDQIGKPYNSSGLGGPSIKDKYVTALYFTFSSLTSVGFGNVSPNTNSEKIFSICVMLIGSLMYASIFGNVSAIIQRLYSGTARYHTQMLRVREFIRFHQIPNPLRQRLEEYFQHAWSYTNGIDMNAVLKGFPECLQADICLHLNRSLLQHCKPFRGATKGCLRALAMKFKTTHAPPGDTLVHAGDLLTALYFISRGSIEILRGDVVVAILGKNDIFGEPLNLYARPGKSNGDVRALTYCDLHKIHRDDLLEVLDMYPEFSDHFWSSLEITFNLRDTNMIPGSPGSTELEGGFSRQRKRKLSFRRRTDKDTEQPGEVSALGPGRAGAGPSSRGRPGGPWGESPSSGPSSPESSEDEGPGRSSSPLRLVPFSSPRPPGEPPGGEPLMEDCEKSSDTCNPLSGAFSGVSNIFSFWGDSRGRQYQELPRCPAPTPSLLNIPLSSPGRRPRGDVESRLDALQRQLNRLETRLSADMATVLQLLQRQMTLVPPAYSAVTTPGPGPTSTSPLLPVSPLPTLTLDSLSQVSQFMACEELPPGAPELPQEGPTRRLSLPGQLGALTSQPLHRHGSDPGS

COC(=O)N[C@@H](C(=O)N1CCC[C@H]1C(=O)Nc1ccc2c(c1)C(F)(F)c1cc(NC(=O)[C@@H]3CCCN3C(=O)[C@H](NC(=O)OC)c3ccccc3)ccc1-2)c1ccccc1
fold change (FC) (Salmonella typhimurium [1]): 1.3
fold change (FC) (Salmonella typhimurium [2]): 0.9
fold change (FC) (Salmonella typhimurium [3]): 1.1
fold change (FC) (Salmonella typhimurium [4]): 0.9
EC50 (Hepatitis C virus [5]): 0.059 nM
EC50 (Hepatitis C virus [6]): 3 pM
CC50 [7]: > 25 µM
inhibition at 10 µM (hERG (KCNH2)): 39.1%
remaining at 0.5 h, 1 µM [8]: 92%
EC50 (Cytochrome P450 1A2): > 100 µM
EC50 (Cytochrome P450 2C9): 0.277 µM
EC50 (Cytochrome P450 2D6): > 100 µM
EC50 (Cytochrome P450 2C19): 13.9 µM
EC50 (Cytochrome P450 3A4): 0.976 µM
half-life [9]: 1.68 h
bioavailability [10]: 7.6%
half-life [11]: 0.9 h
inhibition (Hepatitis C virus [12]): Active
inhibition (Hepatitis C virus [13]): Active
IC50 (Vero): > 100 µM
IC50 (HFL1): > 100 µM
IC50 (L929): > 100 µM
IC50 [14]: > 100 µM
IC50 [15]: > 100 µM
